# Assays:
# Plasmodium falciparum [1] = assay: Antimalarial activity against Plasmodium falciparum Dd2 after 3 days by SYBR green I assay; format: functional, organism-based; details: Dd2, 72 h
# [2] = Selectivity index, ratio of EC50 for human WI38 cells to EC50 for Plasmodium falciparum; format: toxicity, cell-based, WI-38; details: read-out: Ratio EC50
# [3] = Inhibition of Escherichia coli recombinant DXR using DXP as substrate preincubated for 5 mins
# Plasmodium falciparum [4] = assay: Antimalarial activity against Plasmodium falciparum 3D7 after 3 days by SYBR green I assay; format: functional, organism-based; details: 3D7, 72 h
# Plasmodium falciparum [5] = assay: Ratio of fosmidomycin Ki to compound Ki for Plasmodium falciparum recombinant DXR
# [6] = Inhibition of Plasmodium falciparum recombinant DXR using DXP as substrate preincubated for 5 mins
# Method in brief: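 Recombinant P. falciparum DXR. Inhibition is expressed as Ki.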
# WI-38 = assay: Cytotoxicity against human WI38 cells after 48 hrs by MTS assay; format: cell-based; details: WI-38, 48 h
# [7] = Half life in plasma (unknown origin); format: ADME, cell-free; details: unidentified
smiles,measurement,setting,value
O=CN(O)CCC(c1ccncc1)P(=O)(O)O (stereo unspecified),EC50,Plasmodium falciparum [1],170 nM
same,selectivity ratio,[2],> 1700
same,Ki,[3],35 nM
same,EC50,Plasmodium falciparum [4],180 nM
same,Ratio Ki,Plasmodium falciparum [5],2.4
same,Ki,[6],8.9 nM
same,EC50,WI-38,> 300000 nM
O=CN(O)CCCP(=O)(O)O [FOSMIDOMYCIN],EC50,Plasmodium falciparum [1],440 nM
same,EC50,Plasmodium falciparum [4],1170 nM
same,half-life,[7],1 h
CC(=O)N(O)CCC(c1cccnc1)P(=O)(O)O (stereo unspecified),EC50,Plasmodium falciparum [1],310 nM
same,selectivity ratio,[2],> 1700
same,Ki,[3],42 nM
same,EC50,Plasmodium falciparum [4],440 nM
same,Ratio Ki,Plasmodium falciparum [5],11
same,Ki,[6],1.9 nM
same,EC50,WI-38,> 300000 nM
O=CN(O)CCC(c1ccccc1)P(=O)(O)O (stereo unspecified),Ki,[3],1500 nM
same,Ki,[6],480 nM
CCN(CC)CCCC(C)Nc1ccnc2cc(Cl)ccc12 (stereo unspecified) [CHLOROQUINE],EC50,Plasmodium falciparum [1],120 nM
same,EC50,Plasmodium falciparum [4],21 nM
CC(=O)N(O)CCC(c1ccccc1)P(=O)(O)O (stereo unspecified),EC50,Plasmodium falciparum [1],1700 nM
same,EC50,Plasmodium falciparum [4],3500 nM
CC(=O)N(O)CCC(c1ccncc1)P(=O)(O)O (stereo unspecified),EC50,Plasmodium falciparum [1],460 nM
same,selectivity ratio,[2],> 1700
same,Ki,[3],82 nM
same,EC50,Plasmodium falciparum [4],630 nM
same,Ratio Ki,Plasmodium falciparum [5],1.6
same,Ki,[6],13 nM
same,EC50,WI-38,> 300000 nM
O=CN(O)CCC(c1cccnc1)P(=O)(O)O (stereo unspecified),EC50,Plasmodium falciparum [1],180 nM
same,selectivity ratio,[2],> 1700
same,Ki,[3],87 nM
same,EC50,Plasmodium falciparum [4],340 nM
same,Ki,[6],13 nM
same,EC50,WI-38,> 300000 nM

# Reference: ChEMBL document CHEMBL2321676, “Antimalarial and Structural Studies of Pyridine-containing Inhibitors of 1-Deoxyxylulose-5-phosphate Reductoisomerase” (ACS Med Chem Lett, 2013)
